Screens: PubChem, Johns Hopkins Ion Channel Center
TRPC4 potent: positive allosteric modulators of TRPC4, primary screen, cell-based, mouse TRPC4beta, HEK293 mu-opioid, Fluo-4 calcium | B-score at 10 µM | 310,000 tested, 0.42% active | DAMGO EC20, Fluo-4 Ca2+ flux; active compounds read high;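 active = B-score of calcium response area above 5 SD of library B-scores, with initial fluorescence ratio within 5 SD of library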
Target sequence (Q9QUQ5 whole entry, looked up): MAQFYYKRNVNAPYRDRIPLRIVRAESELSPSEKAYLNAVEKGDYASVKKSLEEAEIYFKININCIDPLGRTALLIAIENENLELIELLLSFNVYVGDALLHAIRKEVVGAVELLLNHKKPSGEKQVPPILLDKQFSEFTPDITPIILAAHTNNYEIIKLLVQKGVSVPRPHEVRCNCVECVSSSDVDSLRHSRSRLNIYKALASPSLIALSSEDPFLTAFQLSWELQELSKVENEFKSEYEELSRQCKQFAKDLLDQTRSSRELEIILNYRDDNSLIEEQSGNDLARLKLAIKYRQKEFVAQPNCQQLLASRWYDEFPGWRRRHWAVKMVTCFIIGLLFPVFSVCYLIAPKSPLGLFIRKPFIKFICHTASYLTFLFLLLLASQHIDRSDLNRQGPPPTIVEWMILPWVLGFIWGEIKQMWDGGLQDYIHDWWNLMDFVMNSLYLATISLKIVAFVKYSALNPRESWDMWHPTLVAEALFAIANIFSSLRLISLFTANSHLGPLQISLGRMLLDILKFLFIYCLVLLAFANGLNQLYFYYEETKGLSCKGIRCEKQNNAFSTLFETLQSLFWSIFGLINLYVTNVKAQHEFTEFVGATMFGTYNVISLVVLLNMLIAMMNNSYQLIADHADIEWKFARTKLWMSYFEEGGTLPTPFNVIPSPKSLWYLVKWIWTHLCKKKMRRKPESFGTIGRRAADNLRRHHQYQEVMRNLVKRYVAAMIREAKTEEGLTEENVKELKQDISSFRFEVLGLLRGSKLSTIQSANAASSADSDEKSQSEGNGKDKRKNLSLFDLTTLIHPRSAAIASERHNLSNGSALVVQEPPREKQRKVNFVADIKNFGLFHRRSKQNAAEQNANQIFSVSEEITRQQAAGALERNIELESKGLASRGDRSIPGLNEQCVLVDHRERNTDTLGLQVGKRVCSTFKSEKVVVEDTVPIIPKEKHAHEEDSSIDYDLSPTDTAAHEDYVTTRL
TRPC4 block: inhibitors of mouse TRPC4 channel, primary screen, Fluo4 calcium, HEK293 TRPC4beta/mu-opioid cells; DAMGO-evoked Fluo4 calcium flux; active compounds read low; B-score at 10 µM; 300,000 tested, 0.39% active; AID 2247, 2010;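 active = B-score over 3 SD under the library average, no early fluorescence shift, positive overall ratio signal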
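Assay system: Stable TRPC4beta/mu-opioid receptor HEK293 cells | Reagent: DAMGO in two steps, submaximal then maximal | Compound dosing: Single concentration per test compound | Signal: Fluo4 Ca2+ flux fluorescence | Evaluation: Per-well B score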
TRPC6 inhibitor: mouse TRPC6 channel inhibitors, primary screen, cell-based, HEK293, membrane potential dye; ACh-evoked depolarization; active compounds read low; B-score at 10 µM; 310,000 tested, 1.1% active; AID 2553, 2010;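 active = B-score under library mean minus 3 SD, initial fluorescence not abnormally high, positive integrated signal ratio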;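 also: B-score derived from integrated fluorescence ratio over the kinetic read; more negative B-score means stronger inhibition of depolarization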
TRPC4 agonist: activators of mouse TRPC4 channel, primary screen, Fluo4 calcium, HEK293 TRPC4beta/mu-opioid cells; B-score at 10 µM; Short transient receptor potential channel 4 (Mus musculus), Q9QUQ5; 310,000 tested, 0.49% active; Fluo4 calcium fluorescence; active compounds read high; AID 2237, 2010;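 active = B-score above 5 SD of library B-scores, and initial fluorescence ratio not above library mean plus 5 SD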;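 also: positive B-score marks a calcium rise read as TRPC4 activation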
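Material: TRPC4beta and mu-opioid receptor HEK293 stable cells | Incubation: 45 min room-temperature Fluo4 loading, 110 s read | Detection: Kinetic Fluo4 calcium fluorescence | Measure: Integrated baseline-normalised fluorescence ratio, converted to per-well B score | Benchmarks: Low control buffer alone, high control maximal DAMGO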
TRPC6 activator: mouse TRPC6 channel activators, primary screen, cell-based, HEK293, membrane potential dye; Short transient receptor potential channel 6 (Mus musculus), Q61143; 310,000 tested, 0.13% active; HEK293-TRPC6 membrane potential dye fluorescence; active compounds read high; AID 2550, 2010; B-score at 10 µM;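 active = B-score of the integrated fluorescence ratio above library mean plus 3 SD, and starting fluorescence ratio within library mean plus 5 SD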;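 also: higher score means more depolarization so channel activation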
Of the large screens only hits and unclear results are named; the others gave an inactive call. Most compounds without a hit are left out; they make up all but 2.3% or so of the library.

O=c1c2ccccc2[nH]c(=S)n1Cc1cccnc1	TRPC4 block -6, TRPC4 agonist 45
CCOc1ccc(CC(=NCCc2ccccc2)C2=C(O)CC(C)(C)CC2=O)cc1OCC	none
COc1ccc(CCN(C)CCC(=O)Nc2c(C)cc(C)cc2C)cc1OC	TRPC4 agonist 111
CC1(C)CC(NC(=O)c2cc(S(=O)(=O)N3CCCCC3)ccc2Cl)CC(C)(C)N1	none
CC(=O)Nc1ccc(NC2CCCCC2NS(=O)(=O)c2ccccc2)cc1 (stereo not drawn)	none
COc1cc2c(cc1OC)C1(NCC2)C(=O)Nc2ccccc21 (stereo not drawn)	none
CN(C)CCN(C(=O)c1ccc(Br)s1)c1nc2cc3c(cc2s1)OCCO3	none
CCN1CCN(C(=O)c2cc(-c3ccc(Cl)s3)nc3ccccc23)CC1	TRPC4 potent 18
COc1ccc(N2C(=O)C3CCCN3C2c2ccc(C)o2)cc1Cl (stereo not drawn)	none
COc1ccccc1/C=C/C(=O)N1CCc2cc(OC)c(OC)cc2C1C (stereo not drawn)	none
Clc1ccc(SCCn2ccnc2)cc1	TRPC4 agonist 63
Cc1ccc(S(=O)(=O)C2CS(=O)(=O)CC2O)cc1 (stereo not drawn)	none
CCOC(=O)c1c(NC(=O)CCNCc2ccco2)sc2c1CCC2	TRPC4 potent 11
Cc1ccc(-n2c(SCC(=O)Nc3cccc(S(=O)(=O)NC4=NCCCCC4)c3)nc3ccccc3c2=O)cc1	TRPC4 agonist 72
CCCCc1ccc(NC(=O)CSc2nnc(C)c(=O)n2N)cc1	TRPC4 potent 24
COCCCNC(=O)CN(c1cc(Cl)ccc1OC)S(C)(=O)=O	none
C=CCn1c(SCCN2CCCCC2)nc2c1c(=O)[nH]c(=O)n2C	TRPC4 potent 40
S=C(NCc1ccccc1)NC1CCSc2ccccc21 (stereo not drawn)	none
Cc1ccccc1C(=O)OC1CCCN(C)C1 (stereo not drawn)	TRPC4 potent 14
COc1ccc(S(=O)(=O)N2CCN(C(c3ccccc3)c3ccccc3)CC2)cc1NC(C)=O	none
Cc1cc(-c2ccc(C)c(S(=O)(=O)N3CCN(c4ccccn4)CC3)c2)on1	TRPC4 potent 40
O=C(OCC(=O)N1CCc2ccccc2C1)c1cccc([N+](=O)[O-])c1	TRPC4 block -6
COc1ccc(-c2noc(N3CCC(C(=O)NCCCN4CCCC(C)C4)CC3)n2)cc1 (stereo not drawn)	TRPC4 potent 10
COCCn1c(=N)c(C(=O)NCCc2ccc(OC)cc2)cc2c(=O)n3cccc(C)c3nc21	none
N#Cc1ccc(C(CC(=O)O)N2Cc3ccccc3C2=O)cc1 (stereo not drawn)	none
OC(COc1ccccc1)CN1C2=NCCCN2c2ccccc21 (stereo not drawn)	TRPC4 block -5
CCOC(=O)Cn1ccc(-c2ccccc2)c(C#N)c1=O	none
CC(C)(C)n1cnc2cc(NCc3ccc(Br)cc3)ccc21	TRPC4 potent 25
Cc1nc2nc(-c3ccc(Cl)cc3)nn2c(C)c1Cl	none
Cc1nn(Cc2noc(C(=O)NCCc3ccccn3)n2)c(C)c1Br	TRPC4 agonist 82
CN1CCN(c2ccc(Cl)cc2NC(=O)/C=C/c2cccc(F)c2)CC1	TRPC4 potent 31
Cc1cc(C)cc(NC(=O)C2C3C=CC4(O3)C2C(=O)N(CCCN(C)C)C4C(=O)NC2CCCC(C)C2C)c1 (stereo not drawn)	none
CC1(c2cc([N+](=O)[O-])cc([N+](=O)[O-])c2)CC(C)(C)N(C(=O)c2ccccc2)c2ccccc21 (stereo not drawn)	none
Cc1c(N2C(=O)/C(=C/C3CC=CCC3)SC2=S)c(=O)n(-c2ccccc2)n1C (stereo not drawn)	none
O=C(NC(=S)NNC(=O)c1cccs1)c1ccccc1	TRPC4 agonist 82
Cc1cc(C)c(CN2CCN(Cc3ccc(C)o3)C(CCO)C2)c(-n2cccn2)c1 (stereo not drawn)	TRPC4 agonist 77
CC(=O)NN1C(=O)/C(=C\c2ccccc2)SC1=S	none
O=C(Nc1ccc(OC(F)(F)F)cc1)C1CCCN(S(=O)(=O)c2cnc[nH]2)C1 (stereo not drawn)	none
COc1cc2c(cc1OC)C(C)N(CCc1ccc(Cl)cc1)CC2 (stereo not drawn)	TRPC4 block -6
CC(=O)Oc1ccc(C(=O)Nc2ccc(C3(C#N)CCCC3)cc2)cc1	none
O=C(CC(c1ccccc1)c1ccco1)Nc1nccs1 (stereo not drawn)	none
CCNS(=O)(=O)c1ccc(NC(=O)Nc2ccc3c(c2)OCO3)cc1	TRPC4 agonist 61
c1ccc2c(c1)NCC1CCCN21 (stereo not drawn)	none
CCN(c1ccccc1)P(=O)(Nc1ccccc1)Nc1ccccc1	none
CSc1ccc(S(=O)(=O)NCC(=O)OCC(=O)N(C)Cc2ccccc2)cc1[N+](=O)[O-]	TRPC4 potent 17
O=C(NC(=S)N1CCN(c2ccc([N+](=O)[O-])cc2Cl)CC1)c1ccco1	TRPC4 potent 12
CCOC(=O)c1c(C)n(-c2ccc(C)cc2)c2ccc(OCC(O)CNCC3CCCO3)cc12 (stereo not drawn)	TRPC4 potent 33
CC1=CC(=O)C=C(C)C1=NOc1ccccc1[N+](=O)[O-]	none
CCOP(=O)(OCC)c1nc(-c2cccc3ccccc23)oc1NCc1ccc(OC)cc1	TRPC4 potent 13
Cc1ccc(C(=O)Nc2ccc(C(=O)O)cc2)cc1S(=O)(=O)NCc1ccccc1	none
CN(C(=O)COC(=O)COc1ccc(Cl)cc1Cl)c1c(N)n(Cc2ccccc2)c(=O)[nH]c1=O	none
O=C(NCc1ccco1)c1ccc2nc3sc4c(c3c(=O)n2c1)CCCC4	TRPC4 block -6
Cc1nc2ccccc2n1CC(O)COc1ccc(Br)cc1 (stereo not drawn)	none
COc1ccccc1NC(=O)C(C)N1C(=O)c2ccccc2C1=O (stereo not drawn)	none
COc1ccc2c(c1)nc(NCCCO)n2Cc1ccccc1	none
CCCCN(C)CCNC(=O)c1ccc(Cn2c(=S)[nH]c3ccc(Br)cc3c2=O)cc1	TRPC4 potent 25
CCOC(=O)C1CCCN(C(=O)CCn2nnnc2CN2CCOCC2)C1 (stereo not drawn)	TRPC4 potent 10
Cc1csc(=O)n1CCC(=O)OCC(=O)N(CC(C)C)c1c(N)n(Cc2ccccc2)c(=O)[nH]c1=O	none
CC(C)(C)c1cc[n+](-c2[nH]c(=O)sc2/C=N/N=C(\[O-])c2cccnc2)cc1	none
CCn1nc([N+](=O)[O-])c(C(C#N)c2nc3cc(C(F)(F)F)ccc3s2)c(Cl)c1=O (stereo not drawn)	TRPC6 inhibitor -11
CN1CCCCC1CCN1c2ccccc2Sc2ccc(S(C)=O)cc21 (stereo not drawn)	TRPC6 inhibitor -7.48
Cc1nn(C)cc1C(C(=O)NC1CCCCC1)N(C(=O)Cc1cccs1)c1ccc(C(C)C)cc1 (stereo not drawn)	TRPC4 agonist 44
